# Most compounds without a hit are left out; they make up all but 1.8% or so of the library.
# HKDC1 inh: HKDC1 hexokinase inhibitors, primary screen, biochemical, fluorescence, uHTS; Q2TB90; recombinant HKDC1, G6PDH/diaphorase resazurin coupled fluorescence; inhibition, % at 20 µM; 340,000 tested, 0.16% active; AID 493160, 2011;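 active = inhibition above about 35% when tested at 20 µM, limit read from the data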;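 note: plate controls were DMSO wells with enzyme for no effect and DMSO wells lacking enzyme for full effect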
#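 Material – in-house recombinant HK5 (HKDC1) enzyme · Quantity – HKDC1 at 5 µg/mL · Buffer or medium – pH 8.0 Tris buffer with 10 mM MgCl2 · Reagent – glucose with 1 mM ATP · Dosing – single 20 µM dose · Times – reaction time 90 min, room temperature, protected from light · Technique – resorufin fluorescence at 613 nm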
# SUMO1 PPI mod: modulators of SUMO1 protein-protein interactions, primary screen, biochemical, uHTS; Small ubiquitin-related modifier 1 (Homo sapiens), P63165; SUMO1 binding to a labelled peptide, TR-FRET, 1 h; inhibition, % at 20 µM; 360,000 tested, 0.33% active; in the data active = inhibition above about 37%
# Target sequence (P63165 whole entry, looked up): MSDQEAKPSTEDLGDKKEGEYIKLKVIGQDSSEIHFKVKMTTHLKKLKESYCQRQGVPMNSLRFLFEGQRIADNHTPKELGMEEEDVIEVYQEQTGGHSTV
# DNMT1 inh: human DNMT1 methyltransferase inhibitors, primary screen, biochemical, molecular beacon, fluorescence, HinP1I cleavage, uHTS | DNA (cytosine-5)-methyltransferase 1 (Homo sapiens), P26358 | inhibition (reported as % activation of signal), % at 10 µM | 360,000 tested, 0.83% active; in the data active = inhibition above about 50%
# Scp1 inh: Scp-1 phosphatase inhibitors, primary screen, biochemical, colorimetric, uHTS; Carboxy-terminal domain RNA polymerase II polypeptide A small phosphatase 1 (Homo …; Recombinant Scp1, phosphopeptide, malachite green phosphate absorbance; inhibition, % at 20 µM; 340,000 tested, 0.88% active; AID 493091, 2011;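 active = inhibition above about 50% at 20 µM, limit read from the data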;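 note: plate controls were DMSO wells with enzyme for no effect and wells lacking enzyme for full effect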
# Target sequence (Q9GZU7 76-261 limits assumed): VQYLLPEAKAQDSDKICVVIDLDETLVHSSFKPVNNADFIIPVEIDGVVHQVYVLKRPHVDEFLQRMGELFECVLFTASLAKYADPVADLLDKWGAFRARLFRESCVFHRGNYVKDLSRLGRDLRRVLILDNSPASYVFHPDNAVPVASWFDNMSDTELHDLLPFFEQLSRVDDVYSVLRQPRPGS
#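 Times: enzyme reaction 45 min at room temperature, colour 5 min, stabilisation 30 min. Material: SCP-1 catalytic fragment, aa 76-261. Medium: Acidic Tris acetate buffer with magnesium and detergent. Signal: colorimetric free-phosphate detection, absorbance 630 nm. Read-out basis: % inhibition of SCP-1 phosphate liberation. Reagent: Phosphorylated 17-residue peptide substrate.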
# STEP block: STEP phosphatase inhibitors, primary screen, biochemical, fluorescence intensity, uHTS. Tyrosine-protein phosphatase non-receptor type 5 (Homo sapiens), P54829. 360,000 tested, 0.25% active. recombinant STEP, OMFP fluorogenic substrate. AID 588621, 2011. inhibition, % at 20 µM;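 active = inhibition at 20 µM, scaled per plate between control wells, above about 37%, limit read from the data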;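 note: 0% = DMSO with enzyme and substrate and 100% = substrate only without enzyme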
#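 Also added – OMFP at 25 µM · Test system – STEP tyrosine phosphatase · Technique – FITC-channel fluorescence of OMFP product · Schedule – 20 min at room temperature, dark · Evaluation – control-normalized % inhibition with plate pattern correction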
# LMPTP inh: LMPTP phosphatase inhibitors, primary screen, biochemical, fluorescence intensity, uHTS. Low molecular weight phosphotyrosine protein phosphatase (Homo sapiens), P24666. recombinant LMPTP-A, OMFP fluorogenic substrate. inhibition, % at 20 µM. 360,000 tested, 0.22% active. AID 651560, 2012;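 active = compounds that cut the enzyme signal by at least half of the control window in the single-dose screen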;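 note: plate controls were DMSO wells with enzyme plus substrate for no effect and substrate without enzyme for full effect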
# Target sequence (P24666 whole entry, looked up): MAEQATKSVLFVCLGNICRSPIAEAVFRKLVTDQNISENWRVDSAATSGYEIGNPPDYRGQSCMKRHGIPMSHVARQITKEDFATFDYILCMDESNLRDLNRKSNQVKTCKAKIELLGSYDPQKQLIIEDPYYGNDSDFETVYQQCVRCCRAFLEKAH
#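 Material: LMPTP-A; amount: 0.625 nM enzyme; doses: single 20 µM dose; times: reaction 50 min, room temperature, dark; technique: fluorescence intensity of OMFP turnover product; benchmarks: no-enzyme and uninhibited controls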
# STEP inh conf: STEP phosphatase inhibitor hit confirmation, biochemical, fluorescence intensity, single concentration | inhibition, % at 20 µM | recombinant STEP, OMFP fluorogenic substrate | shares compounds with STEP block | 520 tested, 32% active; call rule not given here;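 note: 0% = enzyme with substrate plus DMSO and 100% = substrate without enzyme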
# * hit, by the source's call; / = no result shown.
SMILES,HKDC1 inh,SUMO1 PPI mod,DNMT1 inh,Scp1 inh,STEP block,LMPTP inh,STEP inh conf
CCOc1ccccc1N1CCN(CC(=O)Nc2ccnn2C2CCCC2)CC1,0,-3,-4,-3,2,1,/
NS(=O)(=O)c1ccc(NC(=S)NC2CCCCC2)cc1,-12,0,0,1,60*,0,24
COC(=O)Nc1sc2c(c1C(N)=O)CCC(C)C2 (centres undefined),2,2,1,-3,97*,2,80*
Oc1ccc(-c2csc(Nc3ccccn3)n2)cc1O,1,3,-4,19,2,8,/
COCCN(C(=S)Nc1ccc(OC)c(Cl)c1)C1CCN(C(C)C)CC1,-3,4,0,-1,71*,-2,20
OCCCNc1ncnc2c1ncn2[C@H]1CN(C2CCCC2)C[C@@H](CO)O1,/,0,5,/,-2,-2,/
Cc1cc(C)c(C)c(OCCn2ccnc2)c1,3,0,6,-4,-3,0,/
O=C(c1ccco1)N1CCN(c2ncnc3c(-c4ccc(Cl)cc4)nsc23)CC1,-4,-7,2,-4,1,2,/
COCCCNC(=O)c1ccc2sc([C@@H]3O[C@H](CO)[C@H](O)[C@H](O)[C@H]3O)nc2c1,/,-2,1,/,0,4,/
CCn1c(SCC(=O)N/N=C/C=C\c2ccccc2[N+](=O)[O-])nc2ccccc21,4,-19,-4,-7,52*,2,19
Cc1ccc(C(=O)Nc2ccc(C(=O)N/N=C/c3cccnc3)cc2)cc1,1,9,6,14,75*,41,-1
O=C1c2ccccc2C(c2nnnn2-c2ccc3c(c2)OCCO3)N1Cc1ccco1 (centres undefined),/,0,/,/,/,-2,/
Cc1cc(C)c2nc(-c3ccccn3)cc(C(=O)Nc3ccc(S(=O)(=O)Nc4onc(C)c4C)cc3)c2c1,-6,14,68*,28,41*,4,72*
S=C(NCCCN1CCOCC1)Nc1ccc(-c2nc3ccccc3[nH]2)cc1,-1,4,-10,-5,65*,0,40*
CCOC(=O)C(=N/O)/C(C)=N/NC(=O)C(=O)Nc1cc(Cl)ccc1Cl,-6,3,-6,-7,51*,0,8
Cc1cccc(OCCC(=O)NNC(=O)c2ccoc2C)c1,-5,-2,3,-5,-3,0,/
O=C(Nc1ccccc1-c1nc2ccccc2s1)C1=COCCO1,-3,-2,13,26,58*,51*,16
COC(=O)[C@@]12C[C@@H](CC(=O)NCc3cccc4ccccc34)C(=O)N(Cc3ccco3)C1=CCC(C)(C)C2,/,1,/,/,/,3,/
CCCN(CC(=O)Nc1ccccc1OC)C(=O)Cc1ccc2c(c1)CCC2,7,0,-3,-5,71*,0,46*
COC(=O)c1ccc(NC(=O)c2cn(-c3ccccc3)nc2-c2ccncc2)cc1,15,19,-8,6,46*,1,-4
CSc1ccc(C(=S)N2CCN(CCO)CC2)cc1,-12,0,-3,-3,54*,0,29
CCOC(=O)C1=C(C2=CCCCC2)c2ccc(OC)cc2N(S(=O)(=O)C(F)(F)F)C1C(=O)OCC (centres undefined),4,2,-4,-2,1,3,/
OCCN1CCN(C(=S)c2ccc(Br)cc2)CC1,-1,-2,1,2,84*,-1,39*
S=C(NCCCN1CCOCC1)Nc1cccc(-c2nnc3n2CCCCC3)c1,-9,2,12,-1,42*,0,23
COc1cc(-c2ccc3oc(-c4cccc(C)c4)c(C#CC4(O)CCCCC4)c3c2)cc(OC)c1OC,5,-3,-23,-4,-1,2,/
SMILES,HKDC1 inh,SUMO1 PPI mod,DNMT1 inh,Scp1 inh,STEP block,LMPTP inh,STEP inh conf
CCCN1CCN(C(=S)Nc2ccc(S(N)(=O)=O)cc2)CC1,4,-2,0,-1,4,-1,/
COc1ccc(CNC(=O)C(C)OC(=O)C23CC4CC(CC(O)(C4)C2)C3)cc1 (centres undefined),11,2,0,-5,97*,-1,-3
NS(=O)(=O)c1ccc(NC(=S)N2CCN(Cc3ccc(Cl)c(Cl)c3)CC2)cc1,-1,2,-6,-2,0,1,/
COc1ccccc1CNS(=O)(=O)c1ccc2c(c1)CCCN2C(C)=O,-4,11,0,-6,-2,-1,/
O=C(CSc1n[nH]c(-c2ccncc2)n1)Nc1ccc(Cl)cc1,12,2,0,3,-1,-1,/
COc1cccc(NC(=O)Cc2cn(C)c3ccccc23)c1,-4,0,-6,-7,50*,2,34
Cc1cc(Oc2ccc(-c3ccccc3)cc2)nc(N2CCOCC2)n1,2,-6,-6,15,2,0,/
COc1cc(C(=S)N2CCCCC2)ccc1O,-5,6,8,0,98*,0,75*
COc1cc(C=c2c3ccccc3n3c2cc(-c2ccccc2)[n+]3C)cc(OC)c1OC,27,-17,18,10,4,8,/
CCCCCCN1C[C@H](n2cc(C3CC3)nn2)[C@@H](O)C[C@@H]1c1ccccc1,/,6,-7,/,0,2,/
COc1ccccc1NC(=O)c1cc(=O)[nH]c2ccccc12,-4,1,-16,-10,4,-1,/
CCOc1ccc(C(=O)Nc2nc(C)c(C(=O)OC)s2)cc1,4,-41,27,40,79*,42,17
CC1=C(C(=O)N2CCCCCC2)CC(CC(=O)NCC2CCCCC2)C(=O)N1Cc1ccc(F)cc1 (centres undefined),/,2,/,/,/,0,/
Cc1cccc(C(=O)NCC(=O)N(C)Cc2nc3ccccc3c(=O)[nH]2)c1,0,0,3,-2,97*,0,5
O=C(C[C@@H]1CC[C@@H]2[C@H](COC[C@H](O)CN2CCC(F)(F)F)O1)NCc1ccc2c(c1)OCO2,/,-2,/,/,/,-1,/
CC(C(=O)Nc1ccc(O)cc1C(=O)O)N1C(=O)/C(=C\c2cccs2)SC1=S (centres undefined),9,6,-6,34,77*,8,80*
Cc1ccc(C(=O)n2c(-c3ccccc3)cnc2SCC(=O)Nc2ccccc2)cc1,11,3,12,0,73*,2,2
